Columns and labels:
[1] = molecular target: T1, Sodium-dependent dopamine transporter (Rattus norvegicus, UniProt P23977); test: Inhibition of [3H]DA reuptake in rat caudate homogenate.; type: functional, tissue-based
[2] = molecular target: T2, Monoamine transporters; serotonin & dopamine (Rattus norvegicus) (UniProt P31652+P23977); test: Ratio of reuptake of 5-HT to that of DA; type: functional
[3] = molecular target: T1, Sodium-dependent dopamine transporter; test: Binding affinity for rat Dopamine transporter.
Procedure, shortened: (§1)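 Drugs and blockers prepared in 55.2 mM sodium phosphate buffer, pH 7.4, with 1 mg/mL BSA. Radioligand prepared in the same buffer with chymostatin, leupeptin, EDTA and EGTA. Triplicate incubations ran 18-24 h at 4 °C (equilibrium) in 1 mL, then were filtered over GF/B filters presoaked in 2% polyethylenimine.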

[4] = molecular target: T2, Monoamine transporters; serotonin & dopamine (Rattus norvegicus); test: Ratio of binding affinity of 5-HT to that of DA; type: protein assay
[5] = molecular target: T3, Sodium-dependent serotonin transporter (Rattus norvegicus, UniProt P31652); test: Binding affinity for rat 5-hydroxytryptamine transporter.; procedure, shortened: as §1
T3 sequence (P31652 whole entry): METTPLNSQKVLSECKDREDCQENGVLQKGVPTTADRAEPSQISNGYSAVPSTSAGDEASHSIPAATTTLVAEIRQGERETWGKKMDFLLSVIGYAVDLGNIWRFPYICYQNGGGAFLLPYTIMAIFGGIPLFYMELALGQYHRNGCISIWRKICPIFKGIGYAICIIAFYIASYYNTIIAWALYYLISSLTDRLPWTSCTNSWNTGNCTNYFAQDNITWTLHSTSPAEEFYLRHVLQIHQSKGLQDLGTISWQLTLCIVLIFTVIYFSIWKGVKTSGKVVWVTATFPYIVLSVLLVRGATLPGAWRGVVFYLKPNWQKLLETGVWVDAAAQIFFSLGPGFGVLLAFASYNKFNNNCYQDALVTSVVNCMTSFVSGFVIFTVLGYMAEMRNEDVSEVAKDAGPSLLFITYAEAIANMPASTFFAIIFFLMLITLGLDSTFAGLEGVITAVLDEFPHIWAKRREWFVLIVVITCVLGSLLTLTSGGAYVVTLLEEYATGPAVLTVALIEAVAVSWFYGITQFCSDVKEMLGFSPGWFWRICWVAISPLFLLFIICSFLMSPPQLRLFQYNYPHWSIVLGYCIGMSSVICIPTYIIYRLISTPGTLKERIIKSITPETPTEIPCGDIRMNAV

[6] = molecular target: T3, Sodium-dependent serotonin transporter; test: Inhibition of [3H]5-HT reuptake in whole rat brain (minus cerebellum) homogenate.; type: functional, tissue-based

T1 sequence (P23977 whole entry): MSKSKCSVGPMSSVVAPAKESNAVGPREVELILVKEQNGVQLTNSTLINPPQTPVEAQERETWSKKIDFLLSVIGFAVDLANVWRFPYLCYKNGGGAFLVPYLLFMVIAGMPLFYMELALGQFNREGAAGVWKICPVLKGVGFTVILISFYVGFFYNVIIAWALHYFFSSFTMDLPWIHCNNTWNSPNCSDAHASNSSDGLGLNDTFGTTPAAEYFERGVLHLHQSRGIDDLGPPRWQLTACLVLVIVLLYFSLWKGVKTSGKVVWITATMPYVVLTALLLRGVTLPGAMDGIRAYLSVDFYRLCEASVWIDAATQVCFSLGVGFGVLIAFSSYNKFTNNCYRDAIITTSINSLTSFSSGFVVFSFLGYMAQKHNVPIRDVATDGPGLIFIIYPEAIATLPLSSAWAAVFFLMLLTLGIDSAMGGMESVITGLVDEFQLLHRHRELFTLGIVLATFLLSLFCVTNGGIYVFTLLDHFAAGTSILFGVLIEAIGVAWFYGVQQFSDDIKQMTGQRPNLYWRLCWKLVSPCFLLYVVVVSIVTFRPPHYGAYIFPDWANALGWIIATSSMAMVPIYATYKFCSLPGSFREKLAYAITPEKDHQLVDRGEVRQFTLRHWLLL
T2 sequence (P23977 whole entry, looked up): as the sequence (P23977 whole entry) above
T2 sequence (P31652 whole entry, looked up): as the sequence (P31652 whole entry) above

Row | SMILES | IC50 [1] [nM] | Ratio [2] | IC50 [3] [nM] | Ratio [4] | IC50 [5] [nM] | IC50 [6] [nM]
1 | CN1C2CCC1CN(CCOC(c1ccccc1)c1ccccc1)C2 | 1140 | 12 | 111 | 58 | 6400 | 13700
2 | Fc1ccc(C(OCCN2CC3CCC(C2)N3C/C=C/c2ccco2)c2ccc(F)cc2)cc1 | 24 | 13 | 5.5 | 27 | 146 | 299
3 | CN1CC2CC1CN2CCOC(c1ccccc1)c1ccccc1 (stereo not given) | 830 | 33 | 1170 | 29 | 33000 | 28000
4 | Fc1ccc(C(OCCN2CC3CCC(C2)N3Cc2cc3ccccc3[nH]2)c2ccc(F)cc2)cc1 | 40 | 16 | 1.4 | 74 | 104 | 645
5 | c1ccc(CCCN2CC3CC2CN3CCOC(c2ccccc2)c2ccccc2)cc1 (stereo not given) | 198 | 5 | 223 | 3 | 720 | 912
6 | Fc1ccc(C(OCCN2CC3CCC(C2)N3C/C=C/c2cccnc2)c2ccc(F)cc2)cc1 | 24 | 40 | 12 | 33 | 395 | 968
7 | c1ccc(CCCN2C3CCC2CN(CCOC(c2ccccc2)c2ccccc2)C3)cc1 | 24 | 58 | 18 | 42 | 740 | 1390
8 | CN1CC2CC1CN2CCOC(c1ccc(F)cc1)c1ccc(F)cc1 (stereo not given) | 125 | 17 | 121 | 14 | 1700 | 2150
9 | Fc1ccc(C(OCCN2CC3CC2CN3CCCc2ccccc2)c2ccc(F)cc2)cc1 (stereo not given) | 113 | 1.5 | 127 | 1.6 | 203 | 173
10 | CN1C2CCC1CN(CCOC(c1ccc(F)cc1)c1ccc(F)cc1)CC2 (stereo not given) | 36 | 47 | 89 | 21 | 1900 | 1670
11 | CN1C2CCC1CN(CCOC(c1ccc(F)cc1)c1ccc(F)cc1)C2 | 9.6 | 93 | 8 | 88 | 705 | 898
12 | Fc1ccc(C(OCCN2CC3CCC(C2)N3CCCc2ccccc2)c2ccc(F)cc2)cc1 | 219 |  | 8.2 |  | 77 | 506
13 | c1ccc(C(OCCN2CCC3CCC(C2)N3)c2ccccc2)cc1 (stereo not given) | 260 | 15 | 431 | 14 | 6060 | 3960
14 | Fc1ccc(C(OCCN2CC3CCC(C2)N3C/C=C/c2cccs2)c2ccc(F)cc2)cc1 | 28 | 10 | 4 | 12 | 46 | 268
15 | c1ccc(CCCN2C3CCC2CN(CCOC(c2ccccc2)c2ccccc2)CC3)cc1 (stereo not given) | 87 | 26 | 32 | 41 | 1320 | 2300
16 | CN1C2CCC1CN(CCOC(c1ccccc1)c1ccccc1)CC2 (stereo not given) | 928 | 6.6 | 307 | 56 | 17000 | 6150
17 | Fc1ccc(C(OCCN2CCC3CCC(C2)N3CCCc2ccccc2)c2ccc(F)cc2)cc1 (stereo not given) | 47 | 44 | 130 | 6.5 | 843 | 2080

Reference: ChEMBL document CHEMBL1133553, “Synthesis and transporter binding properties of bridged piperazine analogues of 1-[2-[bis(4-fluorophenyl)methoxy]ethyl]-4-(3-phenylpropyl)piperazine (GBR 12909)” (J Med Chem, 2000)
